# Shown are actives, neighbours in structure and some others; about 1.9% of the full set was active somewhere.
# proCasp7 act: counter-screen for procaspase-3 activators: activators of human procaspase-7; P55210; recombinant procaspase-7, Ac-DEVD-pNA absorbance 405 nm; D23A/D198A/D206A triple mutant, cannot self-cleave; scale: DMSO 0, 5 µM enzyme 100; activation, % at 8.5 µM; 0.093% of 330,000 active;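 active = percent activation above the screen-wide mean plus 3 SD, cut at about 25% in these data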
# Target sequence (P55210 whole entry D23A/D198A/D206A): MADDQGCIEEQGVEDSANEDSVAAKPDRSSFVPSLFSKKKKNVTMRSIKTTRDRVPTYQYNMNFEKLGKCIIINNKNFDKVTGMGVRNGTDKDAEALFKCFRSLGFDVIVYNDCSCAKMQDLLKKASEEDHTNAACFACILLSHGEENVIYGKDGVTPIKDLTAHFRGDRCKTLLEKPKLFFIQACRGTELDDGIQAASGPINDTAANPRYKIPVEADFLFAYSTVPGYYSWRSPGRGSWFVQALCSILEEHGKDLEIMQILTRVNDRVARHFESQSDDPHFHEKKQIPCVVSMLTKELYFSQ
#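 System: Uncleavable procaspase-7 mutant enzyme; Amount: 2 µM procaspase-7 mutant as dispensed; Schedule: 1 h compound preincubation, 2 h substrate cleavage, 25 °C; Measured by: 405 nm absorbance of p-nitroaniline; Evaluation: percent activation from buffer-corrected 0–120 min absorbance change; Control set: low DMSO alone, high DMSO plus 5 µM PC-7.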
# GAA850 FXN act: frataxin GAA850 promoter activation | HEK293 lucGAA850 FXN promoter luciferase reporter, 24 h; percent of 10 µM SAHA response | activation, % at 6 µM | 0.56% of 360,000 active | AID 540364;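 active = activation above the average of all compounds screened plus 3 SD, cutoff fixed separately per campaign, cut at about 7.5% in these data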;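 also: 0% = DMSO wells and 100% = 10 µM SAHA wells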
# procasp3 activ: procaspase-3 (human) activation; P42574; recombinant procaspase-3 D3A, Ac-DEVD-pNA absorbance 405 nm; activation, % at 8.5 µM; 0.11% of 330,000 active; AID 463141;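 active = activation above the mean of all tested compounds plus 3 SD, cut at about 21% in these data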;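 also: 0% = DMSO alone and 100% = DMSO wells spiked with extra 5 µM PC-3 D3A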
# Target sequence (P42574 whole entry D9A/D28A/D175A): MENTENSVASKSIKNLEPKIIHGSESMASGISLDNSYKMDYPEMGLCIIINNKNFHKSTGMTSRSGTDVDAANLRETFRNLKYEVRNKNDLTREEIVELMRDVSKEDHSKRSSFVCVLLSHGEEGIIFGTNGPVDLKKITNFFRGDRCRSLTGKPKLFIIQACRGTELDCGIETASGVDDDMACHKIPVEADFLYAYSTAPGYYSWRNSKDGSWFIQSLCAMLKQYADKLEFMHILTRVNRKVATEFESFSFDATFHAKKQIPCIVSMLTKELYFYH
#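 Test system: Procaspase-3 D3A mutant, all three cleavage aspartates alanine | Dosing: Single dose, 8.5 µM nominal compound, 0.8% DMSO | Schedule: 1 h preincubation, 2 h reaction | Technique: 405 nm absorbance of p-nitroaniline, reads at 0 and 120 min | Repeats: One well per compound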
# Calb FLC: C. albicans growth modulation with fluconazole; 0.57% of 300,000 active; C. albicans CaCi-2 + fluconazole, Alamar Blue growth, 48 h; growth inhibition, % (test concentration not listed);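 active = growth inhibition above about 58% in most replicates, limit read from the data, passing the limit was not always enough; inconclusive = exactly half the replicates above a set limit; inactive = most replicates below a set limit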;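 also: all wells also contain fluconazole at 8 µg/ml as a sub-toxic cotreatment; 0% = median of DMSO wells and 100% = median of geldanamycin control wells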
# Neddylation inh: blocks human cullin neddylation; P61081+Q13564; AID 651699; TR-FRET cullin neddylation, biochemical; inhibition, % at 25 µM; 0.58% of 360,000 active; in the data active = inhibition above about 36%
# HIF activator: HIF pathway transcriptional activation | U2OS HRE-luciferase reporter, luminescence; normalized: DMSO 0%, desferrioxamine 100% | activation, % at 7.5 µM (by protocol) | 0.32% of 300,000 active;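 active = mean activation of at least 10% of the iron chelator positive control signal, with at least half of replicates also reaching 10%; inconclusive = mean and replicate majority disagree about reaching 10%; inactive = mean and most replicates under 10%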
# An asterisk follows results filed as active; ? = inconclusive; / = no result shown.
SMILES,proCasp7 act,GAA850 FXN act,procasp3 activ,Calb FLC,Neddylation inh,HIF activator
CC(C)c1ccc(S(=O)(=O)c2nnn3c2nc(NCC2CCCO2)c2ccccc23)cc1 (stereo not drawn),1,0,2,9,-47,0
NC(=O)c1sc2cc(C(F)(F)F)cnc2c1-c1cccs1,-18,1,-6,31,28,0
Cc1cc(Br)c2c(c1)[C@](O)(c1cn(C)c3ccccc13)C(=O)N2C,/,/,/,/,7,/
COc1cccc(NC(=O)CN(C)C(=O)c2cc(-c3ccco3)nc3ccccc23)c1,12,1,7,-4,/,0
Clc1ccc(OCCN2CCN(c3ncnc4sccc34)CC2)cc1,-14,-8,3,100*,-13,0
COc1cc(CNc2ccc3[nH]c(=O)[nH]c3c2)ccc1OCc1cccc(C)c1,-12,6,-7,0,17,0
Cc1ccc(O)c(C(=O)CC(=O)c2ccccc2Cl)c1,-63,3,-27,108*,17,1
CC(=O)c1ccc(NC(=O)CN2CCN(S(=O)(=O)c3ccc4c(c3)OCCO4)CC2)cc1,/,1,/,/,-4,/
CCc1c(C)nc2cc(-c3cc(OC)cc(OC)c3)nn2c1N1CCN(CCN2CCOCC2)CC1,-6,0,5,21,25,0
CCCCc1c(C)nc(N)[nH]c1=O,11,2,-15,-2,-4,20*
C/C(=N\NC(=O)CO/N=C(\C)c1cccs1)c1ccc(N)cc1,-8,0,-1,-6,-9,/
CCOC(=O)CC(/C(C)=N\O)c1ccccc1 (stereo not drawn),4,2,0,99*,4,0
CCN(c1ccccc1)S(=O)(=O)c1ccc(Cl)c(NC(=O)CN2C(=O)NC3(CCCC3)C2=O)c1,-4,1,-2,96*,0,0
CCCCOC(=O)c1ccc(NC(=S)NC(=O)c2c(Br)c(C)nn2C)cc1,-2,-3,-5,-4,-24,41*
CCCCCC[N+](C)(C)CCSSCC[N+](C)(C)CCCCCC,-1,1,-10,10,0,0
C[C@@H](NCCCn1ccc(NC(=O)OCc2ccccc2)nc1=O)c1cccc2ccccc12,/,-1,/,/,-8,/
C#CC[N+](C)(C)CCCCCCCCCCCC,-1,-5,4,79*,4,-24
O=C(Nc1ccccc1Cl)c1ccc(Cl)cc1Cl,-8,3,0,-4,-10,1
CCN(CC)CC(=O)Nc1ccc(-c2nc3cc(NC(=O)CN(CC)CC)ccc3o2)cc1,10,1,-1,-2,/,3
Cc1ccc(C(=O)CC(=O)c2ccccc2C)c(O)c1,-82,0,-65,81*,32,2
O=C(Nc1nnc(-c2ccc3c(c2)CCCC3)o1)c1ccccc1,4,0,4,88*,18,0
CCCCC(=O)NC(c1cccc([N+](=O)[O-])c1)c1ccc2cccnc2c1O (stereo not drawn),/,-6,/,/,-11,/
C#CCOCCOCCOCCNc1nc(N2CCN(C(=O)Cn3cc(CCO)nn3)CC2)nc(N2CCN(C(=O)[C@H](Cc3ccc(O)cc3)n3cc(CCO)nn3)CC2)n1,/,0,/,/,-20,/
CC(Sc1nnc(COc2ccc([N+](=O)[O-])cc2)n1C)C(=O)O (stereo not drawn),3,2,-5,2,-20,93*
CCCc1cc(=O)oc2c(C)c(OC3CCCCC3=O)ccc12 (stereo not drawn),/,0,/,9,35,-4
SMILES,proCasp7 act,GAA850 FXN act,procasp3 activ,Calb FLC,Neddylation inh,HIF activator
COC(=O)c1c[nH]n2c(=O)c(Cl)c(C)nc12,2,0,14,6,13,0
CCCC1CCC(c2nc(-c3cccnc3)no2)CC1 (stereo not drawn),-3,3,-2,-14,-6,1
CCOC(=O)c1ccc(Nc2nc(N)c3cc(OC)c(OC)cc3n2)cc1,-1,4,2,7,45*,-2
Cc1ccc(-n2nc3ccc(N)cc3n2)cc1,6,-5,-2,-1,/,-15
O=C(NNC(=S)Nc1ccc(F)c(Cl)c1)c1ccccc1Br,-6,5,-2,107*,-6,2
O=C(NN1C(=O)c2ccccc2NC1c1ccccn1)c1ccccc1 (stereo not drawn),5,2,-1,20,39*,0
CCOc1ccsc1C(=O)OC,10,1,6,9,-3,0
O=C(Nc1ccc(C2=NCCN2)cc1)c1ccc(C(=O)Nc2ccc(C3=NCCN3)cc2)c(Cl)c1,4,0,4,90*,18,1
COc1cc2c3nnc(-c4ccc(F)cc4)c-3cn(Cc3ccc(C)cc3)c2cc1OC,13,-2,5,-3,38*,0
Cc1ccc(C)c(N(CC(=O)NCc2ccco2)C(=O)CNS(=O)(=O)c2ccccc2)c1,-3,-3,-3,3,-9,-1
O=[N+]([O-])c1cccc(/C=C/c2ccc3cccc(O)c3n2)c1,7,2,3,-2,-12,13*
CCCCc1ccc(C2C3=C(CC(C)(C)CC3=O)NC3=C2C(=O)c2ccccc23)cc1 (stereo not drawn),7,-3,-2,-1,-17,-1
Oc1ccc(/C=N/Nc2ccnc3cc(Cl)ccc23)cc1O,13,4,8,100*,6,0
O=C1c2ccccc2NC(c2ccccn2)N1c1ccc(Cl)cc1 (stereo not drawn),4,3,2,-20,42*,1
S=c1[nH]nc(-c2n[nH]c3c2CCC3)n1/N=C/C=C/c1ccco1,-19,4,-8,18,55*,0
COc1ccc(NC(=O)CCCNC(=O)c2ccc(Cl)cc2)cc1S(=O)(=O)N1CCOCC1,/,0,/,/,-22,/
O=C1CCCCC/C1=N/Nc1ccc(OCc2ccccc2)cc1,6,3,-4,94*,2,2
CSc1nc(C)cc(C)c1C#N,1,0,-9,-2,-4,103*
COc1ccc(/C=C/C(=O)OCC(=O)NCc2ccco2)c(OC)c1,7,1,-2,7,-8,1
COc1cc(-c2nnc(SCc3cc(=O)oc4cc(O)c(O)cc34)o2)cc(OC)c1OC,-8,-1,-5,104*,15,0
COc1cc(/C=C/C(=O)Nc2ccc(C)cc2)cc(OC)c1OC,7,4,-9,-5,-7,0
COC(=O)[C@@]12C[C@@H](CC(=O)N3CCSCC3)C(=O)N(Cc3ccc4c(c3)OCO4)C1=CCC(C)(C)C2,/,/,/,/,2,/
O=C1/C(=C\c2ccco2)CCC/C1=C\c1ccco1,-6,13*,-11,-11,19,5
COCCNc1nc(Nc2ccc(F)cc2)c2sccc2n1,/,2,/,/,8,/
